ChEMBL document CHEMBL3580596, “Discovery of Multitarget Antivirals Acting on Both the Dengue Virus NS5-NS3 Interaction and the Host Src/Fyn Kinases” (J Med Chem, 2015)
Calls of active or inactive are those of the source. No cut-off for these calls is given here.

Experiments:
dengue virus type 2 [1] = assay: Antiviral activity against DENV serotype 2 strain New Guinea V infected in African green monkey Vero B cells assessed as inhibition of virus-induced cytopathogenic effect after 7 days; assay type: functional, organism-based
Method in brief: (§1)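 Vero-B cells, 7×10^3/well, adhered overnight, then given 1:2 serial dilutions (start 100 μg/mL) plus 100 CCID50 DENV-2 NGC (virus grown in C6/36 cells) in MEM with 2% FBS. After 7 days, fixed with ethanol and stained with 1% methylene blue. EC50 for 50% inhibition of virus-induced CPE comes from microscopic scoring of each well.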

[2] = Cytotoxicity against african green monkey Vero B cells; assay type: cell-based; details: chlorocebus sabaeus
Method in brief: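 Uninfected Vero-B cells treated with compound dilutions; CC50 taken as concentration giving 50% reduction of metabolic activity or cell growth. Read-out by MTS/PMS (yield-assay series) or by 7-day methylene blue staining with microscopic scoring (CPE series, 1:2 dilutions from 100 μg/mL).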

[3] = Selectivity index, ratio of CC50 for African green monkey Vero B cells to EC50 for DENV serotype 2 strain New Guinea V
dengue virus type 2 [4] = assay: Antiviral activity against DENV serotype 2 strain New Guinea V infected in African green monkey Vero B cells assessed as inhibition of virus replication after 4 days by qRT-PCR analysis; assay type: functional, organism-based; details: 96 h
Method in brief: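 Vero-B cells, 5×10^4/well, infected one day after seeding with 100 CCID50 DENV-2 NGC for 2 h, then washed 3 times. Cultured 4 days with 5-fold compound dilutions (50–0.08 μg/mL) in medium with 2% FBS. Supernatant viral RNA measured by RT-qPCR; EC50 (50% inhibition of RNA replication) found by logarithmic interpolation.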

dengue virus type 2 [5] = assay: Inhibition of DENV2 His- and FLAG-tagged NS3 and NS5 protein interaction at 500 uM after 1 hr by alphascreen assay
[6] = target: Tyrosine-protein kinase Fyn (Homo sapiens) (UniProt P06241); assay: Inhibition of human his-tagged full length Fyn active enzyme using KVEKIGEGTYGVVYK substrate by scintillation counting analysis
Chain of Tyrosine-protein kinase Fyn (Homo sapiens) (P06241 2-537 limits assumed): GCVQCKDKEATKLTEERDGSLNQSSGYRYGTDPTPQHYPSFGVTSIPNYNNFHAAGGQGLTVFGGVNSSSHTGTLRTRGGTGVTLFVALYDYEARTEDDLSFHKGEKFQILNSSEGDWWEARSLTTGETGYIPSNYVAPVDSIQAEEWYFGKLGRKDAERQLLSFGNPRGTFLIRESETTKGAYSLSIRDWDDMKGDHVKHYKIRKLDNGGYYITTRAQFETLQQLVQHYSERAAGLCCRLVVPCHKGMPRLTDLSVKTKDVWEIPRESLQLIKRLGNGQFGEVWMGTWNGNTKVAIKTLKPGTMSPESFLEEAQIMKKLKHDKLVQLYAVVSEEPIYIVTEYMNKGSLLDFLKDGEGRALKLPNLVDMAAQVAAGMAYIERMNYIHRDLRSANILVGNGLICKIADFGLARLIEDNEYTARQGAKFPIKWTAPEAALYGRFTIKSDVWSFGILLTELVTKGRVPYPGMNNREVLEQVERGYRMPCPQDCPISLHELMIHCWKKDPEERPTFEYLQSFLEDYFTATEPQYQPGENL

[7] = target: Proto-oncogene tyrosine-protein kinase Src (Homo sapiens) (UniProt P12931); assay: Inhibition of human his-tagged full length Src active enzyme using KVEKIGEGTYGVVYK substrate by scintillation counting analysis
Chain of Proto-oncogene tyrosine-protein kinase Src (Homo sapiens) (P12931 2-536 limits assumed): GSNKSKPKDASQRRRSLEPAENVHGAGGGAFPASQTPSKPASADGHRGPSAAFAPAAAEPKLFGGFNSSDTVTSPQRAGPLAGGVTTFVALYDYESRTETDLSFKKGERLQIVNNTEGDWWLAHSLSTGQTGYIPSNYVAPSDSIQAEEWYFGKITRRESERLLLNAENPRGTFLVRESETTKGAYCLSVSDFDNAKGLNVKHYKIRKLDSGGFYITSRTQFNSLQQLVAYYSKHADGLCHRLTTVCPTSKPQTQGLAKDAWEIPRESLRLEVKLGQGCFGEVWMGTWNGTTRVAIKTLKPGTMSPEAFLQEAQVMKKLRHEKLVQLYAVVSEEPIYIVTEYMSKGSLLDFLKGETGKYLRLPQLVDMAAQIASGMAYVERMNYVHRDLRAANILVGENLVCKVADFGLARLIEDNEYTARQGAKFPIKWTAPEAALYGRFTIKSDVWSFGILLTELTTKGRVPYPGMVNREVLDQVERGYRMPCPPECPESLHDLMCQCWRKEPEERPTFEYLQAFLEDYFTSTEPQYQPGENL

[8] = target: Proto-oncogene tyrosine-protein kinase Src (Homo sapiens) (UniProt P12931); assay: Inhibition of human his-tagged full length Src active enzyme using KVEKIGEGTYGVVYK substrate at 100 uM by scintillation counting analysis
[9] = target: Tyrosine-protein kinase Fyn (Homo sapiens) (UniProt P06241); assay: Inhibition of human his-tagged full length Fyn active enzyme using KVEKIGEGTYGVVYK substrate at 100 uM by scintillation counting analysis
Dengue virus = assay: Antiviral activity against DENV by CPE-reduction assay; assay type: functional, organism-based; method in brief: as §1
dengue virus type 2 [10] = assay: Inhibition of DENV2 His- and FLAG-tagged NS3 and NS5 protein interaction at 50 uM after 1 hr by alphascreen assay
Method in brief: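 Wheat-germ cell-free expressed HF-NS3 (or HF-DHFR as negative control) and GST-tagged biotinylated NS5, 25 nM each, incubated 1 h at room temperature with compound (0.5% DMSO) in Tris pH 7.5/NaCl/MgCl2/DTT/BSA/Tween-20 buffer. Then anti-FLAG IgG, protein A acceptor and streptavidin donor beads added for 1 h; luminescence expressed as % of DMSO control, n=2.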

dengue virus type 2 [11] = assay: Ratio of ribavirin EC50 to compound EC50 for DENV serotype 2 strain New Guinea V infected in African green monkey Vero B cells assessed as inhibition of virus-induced cytopathogenic effect after 7 days; assay type: functional
dengue virus type 2 [12] = assay: Antiviral activity against DENV serotype 2 strain New Guinea V infected in African green monkey Vero B cells assessed as RNA replication after 4 days by RT-qPCR analysis; assay type: functional, organism-based
Method in brief: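 Vero-B cells (5×10^4/well) infected 2 h with DENV-2 NGC (100 CCID50), washed 3×, then cultured 4 days with 5-fold serial compound dilutions (50 – 0.08 μg/mL) in MEM with 2% FBS. Viral RNA in supernatant quantified by RT-qPCR; EC50 (50% inhibition of viral RNA replication) by logarithmic interpolation.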

[13] = Dengue virus, New Guinea V, Vero, 168 h, read-out: EC50

SMILES	EC50 (dengue virus type 2 [1]; vero)	CC50 [2] [µM]	Ratio CC50/EC50 [3]	EC50 (dengue virus type 2 [4]) [µM]	inhibition (dengue virus type 2 [5])	ID50 [6] [µM]	ID50 [7] [µM]	also measured
Cc1cc(OCc2ccc(F)cc2F)cc(=O)n1Cc1cn(Cc2cccc(Br)c2)nn1	Not Active	36	–	–	–	–	–	–
NC(=O)c1ncn([C@@H]2O[C@H](CO)[C@@H](O)[C@H]2O)n1 [RIBAVIRIN]	–	409	>10	42	–	–	–	–
CNc1nc(Nc2ccc(C(C)=O)cc2)c2nc[nH]c2n1	–	> 177	>4	42	Active	–	–	–
CC(=O)c1ccc(Nc2nc(NCCO)nc3[nH]cnc23)cc1	–	160	2	72	Active	–	–	–
Oc1cccc(Nc2nc(NCc3ccccc3)nc3[nH]cnc23)c1	–	> 150	>2	69	Active	4.1	3.7	–
COc1cc2ncc(C#N)c(Nc3ccc(Cl)cc3Cl)c2cc1OC	–	< 5.7	–	–	–	0.22	0.03	EC50 (dengue virus type 2 [1]; [13]): < 5.7 µM
Cc1cc(OCc2ccc(F)cc2F)cc(=O)n1Cc1cn(Cc2cccc(C(F)(F)F)c2)nn1	Not Active	40	–	–	–	–	–	inhibition [8]: inactive; inhibition [9]: inactive
Cc1nc(Nc2ncc(C(=O)Nc3c(C)cccc3Cl)s2)cc(N2CCN(CCO)CC2)n1 [DASATINIB]	–	–	–	–	–	–	–	EC50 (Dengue virus): 1 µM
CC(=O)c1ccc(Nc2nc(NCCC(C)C)nc3[nH]cnc23)cc1	–	85	1	59	Active	–	–	–
NS(=O)(=O)c1ccc(Nc2nc(N3CCOCC3)nc3[nH]cnc23)cc1	Not Active	373	–	–	Active	0.5	0.9	–
COc1ccc2c(Nc3ccc(Cl)cc3Cl)c(C#N)cnc2c1	Not Active	19	–	–	–	2	0.2	–
NS(=O)(=O)c1ccc(Nc2nc(N3CCN(CCO)CC3)nc3nc[nH]c23)cc1	–	437	–	–	–	–	–	–
COc1ccc2c(Nc3ccc(N4CCN(C)CC4)cc3)c(C#N)cnc2c1	Not Active	7.9	–	–	–	–	–	inhibition [8]: inactive; inhibition [9]: inactive
NS(=O)(=O)c1ccc(Nc2nc(N3CCN(CCO)CC3)nc3[nH]cnc23)cc1	Not Active	–	–	–	Active	4.8	7.4	–
OCCN1CCN(c2nc(Nc3ccccc3)c3nc[nH]c3n2)CC1	Not Active	474	–	–	Active	4.2	4.2	–
CN1CCN(CCOc2cc(OC3CCOCC3)c3c(Nc4c(Cl)ccc5c4OCO5)ncnc3c2)CC1 [SARACATINIB]	–	–	–	–	–	–	–	EC50 (Dengue virus): 6 µM
COc1ccc(Cn2c(C)cc(OCc3cccc(F)c3)cc2=O)cc1	–	< 6.4	–	–	–	–	–	EC50 (dengue virus type 2 [1]; [13]): < 6.4 µM; inhibition [8]: inactive; inhibition [9]: inactive
CNc1nc(Nc2cccc(O)c2)c2nc[nH]c2n1	–	168	32	5.3	Active	3.6	–	inhibition (dengue virus type 2 [10]): 33%; ID50 [8]: 4.9 µM; Ratio EC50 (dengue virus type 2 [11]): 10; inhibition (dengue virus type 2 [12]): Dose-dependent effect
CC(C)CCNc1nc(Nc2cccc(O)c2)c2nc[nH]c2n1	–	151	8	20	Active	1.7	1.7	–
